{"data": "Assay results pooled from the literature", "sample": "Caco-2"}
{"Compound": "Oc1cc(O)c2c(c1)O[C@H](c1ccc(O)c(O)c1)[C@H](O)C2", "concentration": "100 µg/mL", "time": "2 h", "Papp B→A": "0.55 ×10⁻⁶ cm/s"}
{"Compound": "N#Cc1ccc(C[C@H](Nc2c(Nc3ccc(Br)cc3)c(=O)c2=O)C(=O)N2CCc3ccccc32)cc1", "concentration": "100 µM", "time": "2 h", "Papp B→A": "249 ×10⁻⁶ cm/s"}
{"Compound": "Cc1ccc(N(c2ccc(NC(=O)CN(C)c3ccccc3N3CCCC3=O)cc2)C(C)C)cc1", "Papp B→A": "2.52 ×10⁻⁶ cm/s"}
{"Compound": "CC[C@]1(O)C[C@@H]2CN(CCc3c([nH]c4ccccc34)[C@@](C(=O)OC)(c3cc4c(cc3OC)N(C)[C@H]3[C@@](O)(C(=O)OC)[C@H](OC(C)=O)[C@]5(CC)C=CCN6CC[C@]43[C@@H]65)C2)C1", "concentration": "10 µM", "time": "2 h", "Papp B→A": "22.9 ×10⁻⁶ cm/s"}
{"Compound": "CCCCCCOC(=O)NC(=N)c1ccc(NCc2nc3cc(C(=O)N(CCC(=O)OCC)c4ccccn4)ccc3n2C)cc1", "concentration": "5 µM", "time": "2 h", "Papp B→A": "1.1 ×10⁻⁶ cm/s"}
{"Compound": "COc1ccc(-c2coc3cc(O)cc(O)c3c2=O)cc1", "concentration": "100 µg/mL", "time": "2 h", "Papp B→A": "21.2 ×10⁻⁶ cm/s"}
{"Compound": "Cc1cc(C)c(CNC(=O)c2cc(Cl)c3c(c2C)O[C@@](C)([C@H]2CC[C@H](N(C)C)CC2)O3)c(=O)[nH]1", "concentration": "30 µM", "Papp B→A": "19 ×10⁻⁶ cm/s"}
{"Compound": "N#Cc1ccc(C[C@H](NC(=O)c2cc3cc(F)ccc3[nH]2)C(=O)N2CCc3ccccc32)cc1", "concentration": "100 µM", "time": "2 h", "Papp B→A": "386 ×10⁻⁶ cm/s"}
{"Compound": "O=c1c(-c2ccc(O)cc2)coc2cc(O)ccc12", "concentration": "100 µg/mL", "time": "2 h", "Papp B→A": "4.98 ×10⁻⁶ cm/s"}
{"Compound": "C=CC(=O)NC1CCN(c2ncc3ncnc(Nc4ccc(Oc5ccc6c(c5)ncn6C)c(C)c4)c3n2)CC1", "Papp B→A": "~9 ×10⁻⁶ cm/s"}
{"Compound": "O=c1cc(-c2ccccc2)oc2cc(O)c(O)c(O)c12", "concentration": "100 µg/mL", "time": "2 h", "Papp B→A": "2.76 ×10⁻⁶ cm/s"}
{"Compound": "N#Cc1ccc(C[C@H](Nc2ncc(-c3ccc(F)cc3)o2)C(=O)N2CCc3ccccc32)cc1", "concentration": "100 µM", "time": "2 h", "Papp B→A": "200 ×10⁻⁶ cm/s"}
{"Compound": "C[C@H]1O[C@@H](O[C@H]2[C@@H](O)C[C@H](O[C@H]3[C@@H](O)C[C@H](O[C@H]4CC[C@@]5(C)[C@H](CC[C@@H]6[C@@H]5C[C@@H](O)[C@]5(C)[C@@H](C7=CC(=O)OC7)CC[C@]65O)C4)O[C@@H]3C)O[C@@H]2C)C[C@H](O)[C@@H]1O", "concentration": "10 µM", "time": "2 h", "Papp B→A": "13.6 ×10⁻⁶ cm/s"}
